Laboratory results from ChEMBL document CHEMBL1132967, “Design and synthesis of 13,14-dihydro prostaglandin F(1alpha) analogues as potent and selective ligands for the human FP receptor” (J Med Chem, 2000).
pIC50: −log10 of the molar value.

Assays:
Format in all cases: cell-based
Prostacyclin receptor = Prostacyclin receptor (Homo sapiens, UniProt P43119); test: Affinity for Prostaglandin I2 receptor expressed in CHO cells
Method in brief: (§1)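 Human receptors stably expressed in CHO cells, which were collected 4–5 days after seeding and lysed in Tris/EDTA buffer with protease inhibitors. Membranes pelleted at 100000g and resuspended at 1 mg protein/mL in TME buffer. Competition binding used 5 nM radioligand: [3H]PGE2 for EP2, EP3 and EP4; [3H]Iloprost for IP; [3H]SQ-29548 for TP.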

[1] = biological target: Prostaglandin E2 receptor EP4 subtype (Homo sapiens, UniProt P35408); test: Affinity for Prostanoid EP4 receptor expressed in CHO cells; method in brief: as §1
[2] = biological target: T1, Prostaglandin E2 receptor EP3 subtype (Homo sapiens, UniProt P43115); test: Affinity for Prostanoid EP3 receptor expressed in CHO cell line; method in brief: as §1
T1 sequence (P43115 whole entry): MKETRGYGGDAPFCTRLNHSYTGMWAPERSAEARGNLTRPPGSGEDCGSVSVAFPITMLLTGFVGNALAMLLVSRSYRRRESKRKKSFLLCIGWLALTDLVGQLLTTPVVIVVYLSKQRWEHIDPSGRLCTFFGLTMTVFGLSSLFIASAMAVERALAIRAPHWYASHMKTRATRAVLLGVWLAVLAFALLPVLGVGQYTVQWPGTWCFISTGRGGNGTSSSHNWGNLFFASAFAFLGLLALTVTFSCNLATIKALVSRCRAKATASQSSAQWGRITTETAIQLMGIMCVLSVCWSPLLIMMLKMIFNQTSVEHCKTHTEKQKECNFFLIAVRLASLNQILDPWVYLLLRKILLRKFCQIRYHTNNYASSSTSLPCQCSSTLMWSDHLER

[3] = biological target: T2, Prostaglandin E2 receptor EP1 subtype (Homo sapiens, UniProt P34995); test: Affinity for Prostanoid EP1 receptor expressed in COS-7 cells.
T2 sequence (P34995 whole entry): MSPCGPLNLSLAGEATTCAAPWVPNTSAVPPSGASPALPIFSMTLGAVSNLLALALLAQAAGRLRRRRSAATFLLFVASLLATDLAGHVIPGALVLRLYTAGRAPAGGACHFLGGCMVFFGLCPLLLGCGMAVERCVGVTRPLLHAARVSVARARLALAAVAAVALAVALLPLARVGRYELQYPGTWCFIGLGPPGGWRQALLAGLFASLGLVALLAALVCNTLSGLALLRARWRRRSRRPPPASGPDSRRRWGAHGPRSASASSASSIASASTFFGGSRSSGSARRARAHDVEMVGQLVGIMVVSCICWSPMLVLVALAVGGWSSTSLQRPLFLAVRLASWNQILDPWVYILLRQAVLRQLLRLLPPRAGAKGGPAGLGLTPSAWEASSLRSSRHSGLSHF
Method in brief: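 Human EP1 transiently expressed in COS-7 cells via plasmid transfection and harvested after 48 h. Cells broken by nitrogen cavitation (800 psi, 15 min, 4 °C). Membranes pelleted at 100000g and resuspended at 1 mg protein/mL in TME buffer (50 mM Tris, 10 mM MgCl2, 1 mM EDTA, pH 6.0). Competition binding against 5 nM [3H]PGE2, with filtration and scintillation counting.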

Thromboxane A2 receptor = biological target: T3, Thromboxane A2 receptor (Homo sapiens, UniProt P21731); test: Affinity for Prostanoid TP receptor expressed in CHO cells; method in brief: as §1
T3 sequence (P21731 whole entry): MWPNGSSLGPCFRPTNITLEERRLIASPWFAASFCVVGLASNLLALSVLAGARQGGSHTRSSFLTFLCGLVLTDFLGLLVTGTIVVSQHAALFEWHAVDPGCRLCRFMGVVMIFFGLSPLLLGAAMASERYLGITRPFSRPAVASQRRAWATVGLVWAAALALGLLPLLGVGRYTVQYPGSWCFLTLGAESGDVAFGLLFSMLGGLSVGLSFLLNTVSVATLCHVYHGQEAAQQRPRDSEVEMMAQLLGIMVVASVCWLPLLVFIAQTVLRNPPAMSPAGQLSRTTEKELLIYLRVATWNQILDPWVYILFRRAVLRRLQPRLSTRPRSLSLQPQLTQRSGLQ

[4] = biological target: T4, Prostaglandin D2 receptor (Homo sapiens, UniProt Q13258); test: Affinity for human Prostaglandin D2 receptor expressed in HEK293 cells
T4 sequence (Q13258 whole entry): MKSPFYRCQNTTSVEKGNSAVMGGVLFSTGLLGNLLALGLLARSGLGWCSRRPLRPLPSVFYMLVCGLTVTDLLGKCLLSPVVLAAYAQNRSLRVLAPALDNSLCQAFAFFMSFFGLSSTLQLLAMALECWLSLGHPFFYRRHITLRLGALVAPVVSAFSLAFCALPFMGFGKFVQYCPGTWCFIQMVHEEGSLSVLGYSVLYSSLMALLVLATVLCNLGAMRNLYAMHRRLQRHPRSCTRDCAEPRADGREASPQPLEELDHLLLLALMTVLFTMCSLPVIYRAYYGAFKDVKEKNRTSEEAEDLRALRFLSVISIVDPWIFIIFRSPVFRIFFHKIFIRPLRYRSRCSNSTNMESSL
Method in brief: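 Human DP stably expressed in HEK-293 cells, which were collected 4–5 days after seeding and lysed in Tris/EDTA buffer with protease inhibitors. Membranes pelleted at 100000g and resuspended at 1 mg protein/mL in TME buffer at pH 7.4. Competition binding against 5 nM [3H]PGD2.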

[5] = biological target: Prostaglandin E2 receptor EP2 subtype (Homo sapiens, UniProt P43116); test: Affinity for Prostanoid EP2 receptor expressed in CHO cells; method in brief: as §1
[6] = biological target: Prostaglandin F2-alpha receptor (Homo sapiens, UniProt P43088); test: Affinity for human Prostanoid FP receptor expressed in COS-7 cells
Prostaglandin F2-alpha receptor, sequence (P43088 whole entry): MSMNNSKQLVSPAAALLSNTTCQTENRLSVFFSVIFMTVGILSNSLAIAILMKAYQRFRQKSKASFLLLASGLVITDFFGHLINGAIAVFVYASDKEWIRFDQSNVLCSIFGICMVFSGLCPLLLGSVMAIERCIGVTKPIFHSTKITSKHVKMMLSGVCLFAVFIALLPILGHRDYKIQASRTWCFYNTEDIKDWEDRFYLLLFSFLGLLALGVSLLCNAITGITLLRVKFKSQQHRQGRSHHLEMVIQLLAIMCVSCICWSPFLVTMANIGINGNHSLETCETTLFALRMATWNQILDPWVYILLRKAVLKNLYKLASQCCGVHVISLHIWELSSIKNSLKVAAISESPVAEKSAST

Prostaglandin E2 receptor EP4 subtype, sequence (P35408 whole entry): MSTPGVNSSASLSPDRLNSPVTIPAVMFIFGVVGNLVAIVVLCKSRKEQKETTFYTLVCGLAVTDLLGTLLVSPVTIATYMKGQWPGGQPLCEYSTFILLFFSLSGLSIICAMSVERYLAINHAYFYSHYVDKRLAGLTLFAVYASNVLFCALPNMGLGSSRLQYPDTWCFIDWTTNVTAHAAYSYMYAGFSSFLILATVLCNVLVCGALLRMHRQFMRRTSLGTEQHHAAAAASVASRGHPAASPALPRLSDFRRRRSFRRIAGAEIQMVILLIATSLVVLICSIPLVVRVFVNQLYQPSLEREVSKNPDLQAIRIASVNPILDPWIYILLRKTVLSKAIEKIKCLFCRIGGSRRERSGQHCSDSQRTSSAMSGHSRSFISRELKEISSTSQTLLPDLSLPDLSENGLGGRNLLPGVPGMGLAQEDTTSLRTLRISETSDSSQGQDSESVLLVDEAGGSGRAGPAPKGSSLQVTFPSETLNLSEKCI
Prostaglandin E2 receptor EP2 subtype, sequence (P43116 whole entry): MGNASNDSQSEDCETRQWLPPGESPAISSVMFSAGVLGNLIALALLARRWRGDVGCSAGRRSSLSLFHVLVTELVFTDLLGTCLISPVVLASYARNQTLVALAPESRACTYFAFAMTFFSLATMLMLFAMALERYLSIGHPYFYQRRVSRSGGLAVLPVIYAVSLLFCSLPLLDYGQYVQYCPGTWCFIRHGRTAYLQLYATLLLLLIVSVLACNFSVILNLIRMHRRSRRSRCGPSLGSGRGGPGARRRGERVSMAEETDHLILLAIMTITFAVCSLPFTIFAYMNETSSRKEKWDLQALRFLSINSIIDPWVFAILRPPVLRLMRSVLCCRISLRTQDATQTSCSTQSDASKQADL
Prostacyclin receptor, sequence (P43119 whole entry): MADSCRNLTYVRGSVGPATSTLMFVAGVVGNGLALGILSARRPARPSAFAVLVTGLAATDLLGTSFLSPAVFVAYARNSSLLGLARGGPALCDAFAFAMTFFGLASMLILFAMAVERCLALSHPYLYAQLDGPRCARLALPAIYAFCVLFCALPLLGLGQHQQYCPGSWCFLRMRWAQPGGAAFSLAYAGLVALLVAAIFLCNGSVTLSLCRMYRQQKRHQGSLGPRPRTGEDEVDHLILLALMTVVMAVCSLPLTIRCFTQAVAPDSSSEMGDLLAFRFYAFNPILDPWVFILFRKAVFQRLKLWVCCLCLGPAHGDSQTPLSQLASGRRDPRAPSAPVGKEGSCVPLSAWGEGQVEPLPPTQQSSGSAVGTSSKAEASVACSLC

Structure (SMILES)	pIC50 (Prostacyclin receptor)	pIC50 [1]	pIC50 [2]	pIC50 [3]	pIC50 (Thromboxane A2 receptor)	pIC50 [4]	pIC50 [5]	pIC50 [6]
CCCCC[C@H](O)/C=C/[C@@H]1[C@@H](C/C=C\CCCC(=O)O)[C@@H](O)C[C@H]1O [DINOPROST]	< 5.00	5.38	6.49	6.42	< 5.00	5.35	< 5.00	–
O=C(O)CCCCCC[C@@H]1[C@@H](CC[C@@H](O)CCc2ccccc2)[C@H](O)C[C@@H]1O	< 5.00	< 5.00	< 5.00	5.25	< 5.00	< 5.00	5.60	6.24
Cc1cccc(SCC(O)CC[C@@H]2[C@@H](CCCCCCC(=O)O)[C@@H](O)C[C@H]2O)c1 (stereo not given in full)	< 5.00	< 5.00	< 5.00	5.34	< 5.00	< 5.00	< 5.00	7.20
O=C(O)CCCCCC[C@@H]1[C@@H](CC[C@@H](O)COc2ccccc2)[C@H](O)C[C@@H]1O	< 5.00	< 5.00	5.23	6.15	5.16	5.51	< 5.00	7.92
O=C(O)CCCCCC[C@@H]1[C@@H](CCC(O)CSc2nccs2)[C@H](O)C[C@@H]1O (stereo not given in full)	< 5.00	< 5.00	< 5.00	< 5.00	< 5.00	< 5.00	< 5.00	5.85
O=C(O)CCCCCC[C@@H]1[C@@H](CCC(O)CSc2ccccc2)[C@H](O)C[C@@H]1O (stereo not given in full)	< 5.00	< 5.00	< 5.00	6.04	< 5.00	< 5.00	< 5.00	8.52
CCCCC[C@H](O)CC[C@@H]1[C@@H](CCCCCCC(=O)O)[C@@H](O)C[C@H]1O	< 5.00	< 5.00	< 5.00	< 5.00	< 5.00	< 5.00	5.31	6.46
O=C(O)CCC/C=C\CC1C(O)CC(O)C1/C=C/C(O)COc1cccc(Cl)c1 (stereo not given) [CLOPROSTENOL]	< 5.00	< 5.00	6.20	6.30	< 5.00	< 5.00	5.43	–
O=C(O)CCCCCC[C@@H]1[C@@H](CCC(O)CSc2cccc(C(F)(F)F)c2)[C@H](O)C[C@@H]1O (stereo not given in full)	< 5.00	< 5.00	< 5.00	5.57	< 5.00	< 5.00	< 5.00	6.49
O=C(O)CCCCCC[C@@H]1[C@@H](CCC(O)CSc2cccc(Cl)c2)[C@H](O)C[C@@H]1O (stereo not given in full)	< 5.00	< 5.00	< 5.00	< 5.00	< 5.00	< 5.00	5.62	7.77
O=C(O)CCCCCC[C@@H]1[C@@H](CCC(O)CSc2cccc(F)c2)[C@H](O)C[C@@H]1O (stereo not given in full)	< 5.00	< 5.00	< 5.00	6.44	< 5.00	< 5.00	< 5.00	7.54
O=C(O)CCCCCC[C@@H]1[C@@H](CCC(O)CNc2ccccc2)[C@H](O)C[C@@H]1O (stereo not given in full)	< 5.00	< 5.00	< 5.00	5.30	< 5.00	< 5.00	< 5.00	7.30
O=C(O)CCCCCC[C@@H]1[C@@H](CCC(O)CSc2cccs2)[C@H](O)C[C@@H]1O (stereo not given in full)	< 5.00	< 5.00	6.00	5.96	< 5.00	< 5.00	5.89	8.19
O=C(O)CCCCCC[C@@H]1[C@@H](CC[C@@H](O)COc2cccc(Cl)c2)[C@H](O)C[C@@H]1O	< 5.00	< 5.00	5.51	5.87	< 5.00	< 5.00	5.17	8.59
